The source made the active and inactive calls. The rule behind the calls is not given here.
Key:
WI-38 = experiment: Cytotoxicity against human WI38 cells after 72 hrs by MTS assay; format: cell-based; conditions: WI-38, 72 h
In short: (§1)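 Non-tumour human cells were HUVEC (umbilical vein endothelial), T29 (immortalized, nontumorigenic ovarian epithelial), WI-38 (lung fibroblasts) and MCF-10A (nontumorigenic breast epithelial). Viability was read by tetrazolium assay. IC50 is the mean of triplicate determinations.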

HeLa = experiment: Antiproliferative activity against human HeLa cells after 48 hrs by MTT assay; format: functional, cell-based
In short: (§2)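 Human tumour lines were HeLa (cervical), SKOV3, OVCA429, OVCA433 and A2780 (ovarian), A549 (non-small cell lung), MDA-MB-231 and MCF-7 (breast), and KB (oral epidermoid). Antiproliferation was read by MTT assay. IC50 is the mean of triplicate determinations.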

SK-OV-3 = experiment: Antiproliferative activity against human SKOV3 cells after 48 hrs by MTT assay; format: functional, cell-based; conditions: SK-OV-3, 48 h; in short: as §2
A549 = experiment: Antiproliferative activity against human A549 cells after 48 hrs by MTT assay; format: functional, cell-based; conditions: A549, 48 h; in short: as §2
[1] = Antiproliferative activity against human OVCA429 cells after 48 hrs by MTT assay; format: functional, cell-based; conditions: OVCA429, 48 h; in short: as §2
[2] = Antiproliferative activity against human OVCA433 cells after 48 hrs by MTT assay; format: functional, cell-based; conditions: OVCA433, 48 h; in short: as §2
A2780 [3] = experiment: Antiproliferative activity against human A2780 cells after 48 hrs by MTT assay; format: functional, cell-based; conditions: A2780, 48 h; in short: as §2
MDA-MB-231 = experiment: Antiproliferative activity against human MDA-MB-231 cells after 48 hrs by MTT assay; format: functional, cell-based; conditions: MDA-MB-231, 48 h
MCF7 = experiment: Antiproliferative activity against human MCF7 cells after 48 hrs by MTT assay; format: functional, cell-based; conditions: MCF7, 48 h; in short: as §2
KB = experiment: Antiproliferative activity against human KB cells after 48 hrs by MTT assay; format: functional, cell-based; in short: as §2
MV4-11 = experiment: Antiproliferative activity against human MV411 cells after 72 hrs by MTS assay; format: functional, cell-based; conditions: MV4-11, 72 h
In short: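 Human myeloid leukaemia MV-4-11 cells; antiproliferation read by MTS assay. IC50 is the mean of triplicate determinations.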

MM1.S = experiment: Antiproliferative activity against human MM1S cells after 72 hrs by MTS assay; format: functional, cell-based
[4] = Antiproliferative activity against human A2780/CDDP cells after 48 hrs by MTT assay; format: functional, cell-based
In short: (§3)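 Drug-resistant human tumour lines were A2780/CDDP (cisplatin-resistant ovarian), MDA-MB-231/Gem (gemcitabine-resistant breast), MCF-7/ADR and KB-V. Antiproliferation was read by MTT assay. IC50 is the mean of triplicate determinations.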

[5] = Antiproliferative activity against human MDA-MB-231/Gem cells after 48 hrs by MTT assay; format: functional, cell-based
NCI/ADR-RES = experiment: Antiproliferative activity against human MCF7/ADR cells after 48 hrs by MTT assay; format: functional, cell-based; in short: as §3
[6] = Antiproliferative activity against human KBV cells after 48 hrs by MTT assay; format: functional, cell-based; in short: as §3
[7] = Selectivity ratio of IC50 for human A2780 cells to IC50 for A2780/CDDP cells; format: functional
In short: (§4)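 Selectivity ratio = IC50 in the drug-sensitive parent line / IC50 in its resistant subline (A2780 vs A2780/CDDP, MDA-MB-231 vs MDA-MB-231/Gem, MCF-7 vs MCF-7/ADR, KB vs KB-V). Each IC50 came from MTT assays, mean of triplicates.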

[8] = Selectivity ratio of IC50 for human MDA-MB-231 cells to IC50 for MDA-MB-231/Gem cells; format: functional; in short: as §4
[9] = Selectivity ratio of IC50 for human MCF7 cells to IC50 for MCF7/ADR cells; format: functional; in short: as §4
[10] = Selectivity ratio of IC50 for human KB cells to IC50 for KBV cells; format: functional; in short: as §4
HUVEC = experiment: Cytotoxicity against HUVEC after 48 hrs by MTT assay; format: cell-based; conditions: Homo sapiens; in short: as §1
[11] = Cytotoxicity against human T29 cells after 48 hrs by MTT assay; format: cell-based; conditions: T29, 48 h; in short: as §1
[12] = Drug metabolism in human A2780 cells assessed as nitric oxide release at 100 uM after 150 mins by Griess assay; format: ADME, cell-based; conditions: a2780, 2.5 h
[13] = molecular target: Dual specificity mitogen-activated protein kinase kinase; MEK1/2 (Homo sapiens) (UniProt P36507+Q02750); experiment: Inhibition of MEK (unknown origin); format: protein assay
MCF-10A = experiment: Cytotoxicity against human MCF10A cells after 72 hrs by MTS assay; format: cell-based; in short: as §1
A2780 [14] = experiment: Antiproliferative activity against human A2780 cells at 50 nM after 48 hrs in presence of scavenger c-PTIO by MTT assay; format: functional, cell-based
In short: (§5)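 A2780 and A2780/CDDP cells were exposed to compound at 50 nM together with a series of concentrations of the NO scavenger c-PTIO. Antiproliferation was measured and reported as mean ± SEM of two independent experiments.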

Homo sapiens = species on record: Homo sapiens; experiment: Antiproliferative activity against human A2780/CDDP cells at 50 nM after 48 hrs in presence of scavenger c-PTIO by MTT assay; format: functional, cell-based; in short: as §5
A2780 [15] = experiment: Induction of apoptosis in human A2780 cells assessed as increase in early apoptotic cells at 10 to 20 nM measured after 24 hrs by Annexin-V-FITC/propidium iodide staining based flow cytometric method; format: functional, cell-based

Sequence of Dual specificity mitogen-activated protein kinase kinase; MEK1/2 (Homo sapiens) (P36507 whole entry, looked up): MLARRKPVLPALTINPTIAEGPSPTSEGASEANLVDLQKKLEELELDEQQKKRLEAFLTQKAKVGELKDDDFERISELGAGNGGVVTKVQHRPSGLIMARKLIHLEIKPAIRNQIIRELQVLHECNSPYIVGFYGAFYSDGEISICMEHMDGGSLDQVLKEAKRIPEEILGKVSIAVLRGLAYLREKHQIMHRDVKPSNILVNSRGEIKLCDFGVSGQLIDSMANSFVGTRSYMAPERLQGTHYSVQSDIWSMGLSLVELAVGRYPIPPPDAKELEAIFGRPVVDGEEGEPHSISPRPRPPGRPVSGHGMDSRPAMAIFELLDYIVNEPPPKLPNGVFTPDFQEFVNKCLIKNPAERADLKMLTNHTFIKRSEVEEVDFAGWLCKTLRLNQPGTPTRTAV
Sequence of Dual specificity mitogen-activated protein kinase kinase; MEK1/2 (Homo sapiens) (Q02750 whole entry, looked up): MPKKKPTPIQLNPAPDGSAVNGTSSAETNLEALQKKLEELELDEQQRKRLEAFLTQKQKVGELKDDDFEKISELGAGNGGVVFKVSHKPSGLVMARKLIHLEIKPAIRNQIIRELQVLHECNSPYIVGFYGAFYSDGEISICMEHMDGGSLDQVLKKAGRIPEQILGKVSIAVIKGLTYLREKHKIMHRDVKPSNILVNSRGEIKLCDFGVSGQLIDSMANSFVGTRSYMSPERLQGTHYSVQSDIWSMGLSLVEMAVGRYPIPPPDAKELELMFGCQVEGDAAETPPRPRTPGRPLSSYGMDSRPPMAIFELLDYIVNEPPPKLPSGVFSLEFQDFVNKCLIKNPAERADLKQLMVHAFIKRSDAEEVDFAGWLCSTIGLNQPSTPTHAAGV

Structure (SMILES) | IC50 (HeLa) [nM] | IC50 (SK-OV-3) [nM] | IC50 (A549) [nM] | IC50 (A2780 [3]) [nM] | IC50 (MDA-MB-231) [nM] | IC50 (MCF7) [nM] | IC50 (KB) [nM] | IC50 (MV4-11) [nM] | IC50 (MM1.S) [nM] | IC50 (WI-38) [nM] | IC50 [1] [nM] | IC50 [2] [nM] | IC50 [4] [nM] | IC50 [5] [nM] | IC50 (NCI/ADR-RES) [nM] | IC50 [6] [nM] | Ratio IC50 [7] | Ratio IC50 [8] | Ratio IC50 [9] | Ratio IC50 [10] | other results
COc1cc(OCCOc2no[n+]([O-])c2S(=O)(=O)c2ccccc2)ccc1C(=O)/C=C/c1ccccc1 | 17.8 | 35.8 | 3.3 | 8.7 | 0.5 | 1860 | 2180 | 29.3 | 28 | 440 | 4.4 | 10.1 | 51.7 | 10.5 | 18 | 13.9 | 0.2 | 0.05 | 103.6 | 157 | IC50 (HUVEC): 410 nM; IC50 [11]: 2.5 µM; Drug metabolism [12]: Metabolite_Detected; inhibition [13]: inactive
COCCOc1no[n+]([O-])c1S(=O)(=O)c1ccccc1 | 8830 | 3910 | 4780 | 1640 | 1230 | 3500 | 3690 |  |  |  | 5170 | 4390 | 4820 | 4750 | 7840 | 1960 | 0.3 | 0.3 | 0.5 | 1.9 | 
COc1cccc2c1C(=O)c1c(O)c3c(c(O)c1C2=O)C[C@@](O)(C(=O)CO)C[C@@H]3O[C@H]1C[C@H](N)[C@H](O)[C@H](C)O1 [DOXORUBICIN] |  |  |  |  |  |  |  |  |  |  |  |  |  |  | > 100000 |  |  |  |  |  | 

The remaining compounds from weak to strong by IC50 (HeLa), led by results:

IC50 (HeLa) [nM] | IC50 (SK-OV-3) [nM] | IC50 (A549) [nM] | IC50 (A2780 [3]) [nM] | IC50 (MDA-MB-231) [nM] | IC50 (MCF7) [nM] | IC50 (KB) [nM] | IC50 (MV4-11) [nM] | IC50 (MM1.S) [nM] | Structure (SMILES) | IC50 (WI-38) [nM] | IC50 [1] [nM] | IC50 [2] [nM] | IC50 [4] [nM] | IC50 [5] [nM] | IC50 (NCI/ADR-RES) [nM] | IC50 [6] [nM] | Ratio IC50 [7] | Ratio IC50 [8] | Ratio IC50 [9] | Ratio IC50 [10] | other results
15.4 | 19.2 | 7.9 | 10.2 | 1.1 | 3130 | 1140 | 66.3 | 24 | CNS(=O)(=O)Nc1cccc(Cc2c(C)c3ccc(OCCOc4no[n+]([O-])c4S(=O)(=O)c4ccccc4)cc3oc2=O)c1 | 1360 | 6.1 | 16.3 | 47.2 | 50.4 | 50.1 | 65.4 | 0.2 | 0.02 | 62.5 | 17.5 | IC50 (HUVEC): 190 nM; IC50 [11]: > 5 µM; Drug metabolism [12]: Metabolite_Detected; inhibition [13]: inactive
6.9 | 25 | 3.5 | 14.5 | 1.4 | 1410 | 1660 | 29.6 | 25 | COc1cc(OCCOc2no[n+]([O-])c2S(=O)(=O)c2ccccc2)ccc1C(=O)/C=C/c1ccc(F)cc1 | 560 | 4 | 6.6 | 34.1 | 93 | 47.9 | 10.1 | 0.4 | 0.02 | 29.5 | 164.9 | IC50 (HUVEC): 360 nM; IC50 [11]: 3.5 µM; Drug metabolism [12]: Metabolite_Detected; inhibition [13]: inactive; Activity (A2780 [15]): Active
2.8 | 8.3 | 3.7 | 6.6 | 0.8 | 2850 | 3230 | 27.2 | 143 | Cc1c(Cc2ccc(F)cc2)c(=O)oc2cc(OCCOc3no[n+]([O-])c3S(=O)(=O)c3ccccc3)ccc12 | > 20000 | 3.9 | 3.3 | 22.8 | 6.9 | 5.1 | 11 | 0.3 | 0.1 | 559.4 | 294 | IC50 (MCF-10A): > 20 µM; IC50 (HUVEC): 270 nM; IC50 [11]: > 5 µM; Drug metabolism [12]: Metabolite_Detected; Activity (A2780 [14]): inactive; Activity (Homo sapiens): inactive; inhibition [13]: inactive; Activity (A2780 [15]): Active
